{
  "source": "ChEMBL document CHEMBL1135382",
  "about": "“First dual NK(1) antagonists-serotonin reuptake inhibitors: synthesis and SAR of a new class of potential antidepressants” (Bioorg Med Chem Lett, 2002)",
  "key": {"[1]": {"test": "Lipophilicity", "format": "physicochemical"}, "[2]": {"biological_target": "Sodium-dependent serotonin transporter (Rattus norvegicus, UniProt P31652)", "sequence (P31652 whole entry)": "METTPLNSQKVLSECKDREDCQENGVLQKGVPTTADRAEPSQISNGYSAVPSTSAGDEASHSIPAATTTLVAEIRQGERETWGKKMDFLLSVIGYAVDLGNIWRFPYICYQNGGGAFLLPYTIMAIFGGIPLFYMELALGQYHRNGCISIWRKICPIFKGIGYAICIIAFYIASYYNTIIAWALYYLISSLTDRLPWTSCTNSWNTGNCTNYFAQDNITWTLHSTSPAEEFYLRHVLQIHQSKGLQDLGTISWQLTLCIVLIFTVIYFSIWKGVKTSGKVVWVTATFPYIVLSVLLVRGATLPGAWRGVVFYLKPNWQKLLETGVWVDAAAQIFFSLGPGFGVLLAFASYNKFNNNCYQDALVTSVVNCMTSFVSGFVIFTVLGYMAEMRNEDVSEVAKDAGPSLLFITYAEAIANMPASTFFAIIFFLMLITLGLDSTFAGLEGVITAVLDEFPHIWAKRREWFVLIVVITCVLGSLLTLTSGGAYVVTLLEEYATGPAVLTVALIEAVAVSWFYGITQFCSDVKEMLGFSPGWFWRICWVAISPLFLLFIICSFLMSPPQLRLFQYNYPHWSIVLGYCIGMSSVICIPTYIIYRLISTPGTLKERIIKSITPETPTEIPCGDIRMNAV", "test": "Binding affinity at serotonin transporter from rat cerebral cortex by [3H]-paroxetine displacement.", "format": "tissue-based", "how_it_was_run": "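Rat cerebral cortex membranes (100–200 μg protein) were incubated 120 min at 25 °C in 50 mM Tris–HCl pH 7.4 with 2 mM MgCl2 and 0.05 nM radioligand. Nonspecific binding was defined with 5 μM imipramine.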"}, "Substance-P receptor [3]": {"biological_target": "T1, Substance-P receptor (Homo sapiens, UniProt P25103)", "T1 sequence (P25103 whole entry)": "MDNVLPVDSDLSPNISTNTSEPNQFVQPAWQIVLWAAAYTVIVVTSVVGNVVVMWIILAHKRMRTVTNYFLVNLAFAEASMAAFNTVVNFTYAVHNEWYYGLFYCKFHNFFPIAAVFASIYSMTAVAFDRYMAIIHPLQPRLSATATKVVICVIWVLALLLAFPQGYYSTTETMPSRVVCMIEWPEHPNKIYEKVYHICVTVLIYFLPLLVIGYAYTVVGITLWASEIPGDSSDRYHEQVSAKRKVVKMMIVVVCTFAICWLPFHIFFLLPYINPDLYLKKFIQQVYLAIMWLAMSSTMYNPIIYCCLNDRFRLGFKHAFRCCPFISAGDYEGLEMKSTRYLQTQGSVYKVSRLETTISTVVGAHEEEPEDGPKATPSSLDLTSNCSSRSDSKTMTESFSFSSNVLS", "test": "Binding affinity towards human Tachykinin receptor 1 expressed in CHO cells using [3H]-substance P; Less than 50% inhibition at 10e-5 M", "format": "cell-based"}, "Substance-P receptor [4]": {"biological_target": "T1, Substance-P receptor", "test": "Binding affinity at human Tachykinin receptor 1 expressed in CHO cells by [3H]-substance P displacement.", "format": "cell-based", "how_it_was_run": "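Membranes (10–20 μg protein) from CHO cells expressing human NK1 receptor were incubated 60 min at 25 °C in 50 mM Tris–HCl pH 7.4 with 2 mM MgCl2, 100 μg/mL bacitracin and 0.25 nM [3H]substance P.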"}},
  "data": [
    {"smiles": "O=C(COc1cc(F)cc(F)c1)N(Cc1cccc(Cl)c1)C1CCNCC1", "values": [
      {"measurement": "Log K' IAM", "setting": "[1]", "value": 2.4},
      {"measurement": "IC50", "setting": "[2]", "value": 20, "unit": "nM"},
      {"measurement": "inhibition", "setting": "Substance-P receptor [3]", "value": "< 5", "unit": "%"}
    ]},
    {"smiles": "Fc1ccc(N(CCCc2cc(C(F)(F)F)cc(C(F)(F)F)c2)C2CCNCC2)cc1", "values": [
      {"measurement": "Log K' IAM", "setting": "[1]", "value": 3.9},
      {"measurement": "IC50", "setting": "[2]", "value": 39.8, "unit": "nM"},
      {"measurement": "IC50", "setting": "Substance-P receptor [4]", "value": 50.1, "unit": "nM"}
    ]},
    {"smiles": "Cc1cc(C)cc(OCC(=O)N(Cc2cccc(Cl)c2)C2CCNCC2)c1", "values": [
      {"measurement": "Log K' IAM", "setting": "[1]", "value": 2.6},
      {"measurement": "IC50", "setting": "[2]", "value": 25.1, "unit": "nM"},
      {"measurement": "IC50", "setting": "Substance-P receptor [4]", "value": 100, "unit": "nM"}
    ]},
    {"smiles": "O=C(COc1cc(C(F)(F)F)cc(C(F)(F)F)c1)N(c1ccc(F)cc1)C1CCNCC1", "values": [
      {"measurement": "Log K' IAM", "setting": "[1]", "value": 2.5},
      {"measurement": "IC50", "setting": "[2]", "value": 631, "unit": "nM"},
      {"measurement": "IC50", "setting": "Substance-P receptor [4]", "value": 316, "unit": "nM"}
    ]},
    {"smiles": "O=C(CCc1cc(C(F)(F)F)cc(C(F)(F)F)c1)N(Cc1ccc(F)cc1)C1CCNCC1", "values": [
      {"measurement": "Log K' IAM", "setting": "[1]", "value": 2.9},
      {"measurement": "IC50", "setting": "[2]", "value": 316, "unit": "nM"},
      {"measurement": "IC50", "setting": "Substance-P receptor [4]", "value": 31.6, "unit": "nM"}
    ]},
    {"smiles": "O=C(COc1cc(F)cc(C(F)(F)F)c1)N(Cc1cccc(Cl)c1)C1CCNCC1", "values": [
      {"measurement": "Log K' IAM", "setting": "[1]", "value": 2.9},
      {"measurement": "IC50", "setting": "[2]", "value": 100, "unit": "nM"},
      {"measurement": "inhibition", "setting": "Substance-P receptor [3]", "value": "< 5", "unit": "%"}
    ]},
    {"smiles": "O=C(COc1cc(F)cc(C(F)(F)F)c1)N(c1ccc(Cl)c(Cl)c1)C1CCNCC1", "values": [
      {"measurement": "Log K' IAM", "setting": "[1]", "value": 3},
      {"measurement": "IC50", "setting": "[2]", "value": 39.8, "unit": "nM"},
      {"measurement": "inhibition", "setting": "Substance-P receptor [3]", "value": "< 5", "unit": "%"}
    ]},
    {"smiles": "O=C(COc1cc(C(F)(F)F)cc(C(F)(F)F)c1)N(c1cccc(Cl)c1)C1CCNCC1", "values": [
      {"measurement": "Log K' IAM", "setting": "[1]", "value": 3},
      {"measurement": "IC50", "setting": "[2]", "value": 158, "unit": "nM"},
      {"measurement": "IC50", "setting": "Substance-P receptor [4]", "value": 200, "unit": "nM"}
    ]},
    {"smiles": "O=C(COc1cc(Cl)cc(Cl)c1)N(Cc1cccc(Cl)c1)C1CCNCC1", "values": [
      {"measurement": "Log K' IAM", "setting": "[1]", "value": 3.1},
      {"measurement": "IC50", "setting": "[2]", "value": 50.1, "unit": "nM"},
      {"measurement": "IC50", "setting": "Substance-P receptor [4]", "value": 126, "unit": "nM"}
    ]},
    {"smiles": "O=C(COc1cc(C(F)(F)F)cc(C(F)(F)F)c1)N(Cc1ccccc1Cl)C1CCNCC1", "values": [
      {"measurement": "Log K' IAM", "setting": "[1]", "value": 3.2},
      {"measurement": "IC50", "setting": "[2]", "value": 158, "unit": "nM"},
      {"measurement": "IC50", "setting": "Substance-P receptor [4]", "value": 126, "unit": "nM"}
    ]},
    {"smiles": "O=C(COc1cc(C(F)(F)F)cc(C(F)(F)F)c1)N(c1ccc(Cl)c(Cl)c1)C1CCNCC1", "values": [
      {"measurement": "Log K' IAM", "setting": "[1]", "value": 3.4},
      {"measurement": "IC50", "setting": "[2]", "value": 158, "unit": "nM"},
      {"measurement": "IC50", "setting": "Substance-P receptor [4]", "value": 31.6, "unit": "nM"}
    ]},
    {"smiles": "O=C(CCc1cc(C(F)(F)F)cc(C(F)(F)F)c1)N(c1ccc(F)cc1)C1CCNCC1", "values": [
      {"measurement": "Log K' IAM", "setting": "[1]", "value": 2.9},
      {"measurement": "IC50", "setting": "[2]", "value": 251, "unit": "nM"},
      {"measurement": "IC50", "setting": "Substance-P receptor [4]", "value": 200, "unit": "nM"}
    ]},
    {"smiles": "O=C(COc1cc(C(F)(F)F)cc(C(F)(F)F)c1)N(Cc1cccc(Cl)c1)C1CCNCC1", "values": [
      {"measurement": "Log K' IAM", "setting": "[1]", "value": 3.4},
      {"measurement": "IC50", "setting": "[2]", "value": 158, "unit": "nM"},
      {"measurement": "IC50", "setting": "Substance-P receptor [4]", "value": 25.1, "unit": "nM"}
    ]},
    {"smiles": "O=C(COc1cc(C(F)(F)F)cc(C(F)(F)F)c1)N(c1cc(Cl)cc(Cl)c1)C1CCNCC1", "values": [
      {"measurement": "Log K' IAM", "setting": "[1]", "value": 3.4},
      {"measurement": "IC50", "setting": "[2]", "value": 158, "unit": "nM"},
      {"measurement": "inhibition", "setting": "Substance-P receptor [3]", "value": "< 5", "unit": "%"}
    ]},
    {"smiles": "O=C(CCc1cc(C(F)(F)F)cc(C(F)(F)F)c1)N(Cc1ccccc1Cl)C1CCNCC1", "values": [
      {"measurement": "Log K' IAM", "setting": "[1]", "value": 3.2},
      {"measurement": "IC50", "setting": "[2]", "value": 200, "unit": "nM"},
      {"measurement": "IC50", "setting": "Substance-P receptor [4]", "value": 100, "unit": "nM"}
    ]},
    {"smiles": "Cc1cccc(CN(C(=O)COc2cc(C(F)(F)F)cc(C(F)(F)F)c2)C2CCNCC2)c1", "values": [
      {"measurement": "Log K' IAM", "setting": "[1]", "value": 3.3},
      {"measurement": "IC50", "setting": "[2]", "value": 251, "unit": "nM"},
      {"measurement": "IC50", "setting": "Substance-P receptor [4]", "value": 79.4, "unit": "nM"}
    ]},
    {"smiles": "Fc1ccc(CN(CCCc2cc(C(F)(F)F)cc(C(F)(F)F)c2)C2CCNCC2)cc1", "values": [
      {"measurement": "Log K' IAM", "setting": "[1]", "value": 3.8},
      {"measurement": "IC50", "setting": "[2]", "value": 25.1, "unit": "nM"},
      {"measurement": "IC50", "setting": "Substance-P receptor [4]", "value": 126, "unit": "nM"}
    ]},
    {"smiles": "Cc1cccc(CN(C(=O)CCc2cc(C(F)(F)F)cc(C(F)(F)F)c2)C2CCNCC2)c1", "values": [
      {"measurement": "Log K' IAM", "setting": "[1]", "value": 3.2},
      {"measurement": "IC50", "setting": "[2]", "value": 200, "unit": "nM"},
      {"measurement": "IC50", "setting": "Substance-P receptor [4]", "value": 25.1, "unit": "nM"}
    ]}
  ]
}
